Test results reported in ChEMBL document CHEMBL1122194, “Prodrugs of L-cysteine as liver-protective agents. 2(RS)-Methylthiazolidine-4(R)-carboxylic acid, a latent cysteine” (J Med Chem, 1982).

Key:
[1] = organism: Mus musculus; assay: Tested for Protection from Acetaminophen-Induced Liver Necrosis in Mice (18 animals) and the deaths were observed after the 48 hours due to liver necrosis; Death due to hemorrhagic necrosis of the liver; assay type: functional
Outline: (§1)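 Male Swiss-Webster mice (18–33 g) were randomized and given acetaminophen 750 mg/kg. Protective agents or saline followed 30 min later. Deaths were counted over 48 h with food and water ad libitum, then survivors were killed by cervical dislocation. Livers were formalin-fixed and sectioned, stained with H&E and Gomori reticulum stain, and necrosis was graded 0 to 4+ by Mitchell criteria. Counts pooled up to two independent experiments.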

[2] = organism: Mus musculus; assay: Tested for Protection from Acetaminophen-Induced Liver Necrosis in Mice, Number of animals(mice) with liver necrosis was determined after 0 hour; assay type: functional
[3] = organism: Mus musculus; assay: Tested for Protection from Acetaminophen-Induced Liver Necrosis in Mice, Number of animals(mice) with grade 4+ liver necrosis was determined after 48 hr
[4] = organism: Mus musculus; assay: Tested for Protection from Acetaminophen-Induced Liver Necrosis in Mice (in 10 animals) and the deaths were observed after the 48 hours due to liver necrosis; assay type: functional; outline: as §1
[5] = organism: Mus musculus; assay: Tested for Protection from Acetaminophen-Induced Liver Necrosis in Mice, Number of animals(mice) with grade 2+ liver necrosis was determined after 48 hours
[6] = organism: Mus musculus; assay: Tested for Protection from Acetaminophen-Induced Liver Necrosis in Mice, Number of animals(mice) with grade 3+ liver necrosis was determined after 48 hours
[7] = organism: Mus musculus; assay: Tested for 17 animals(mice) and the deaths were observed after the 48 hours due to liver necrosis; assay type: functional; outline: as §1
[8] = organism: Mus musculus; assay: Tested for Protection from Acetaminophen-Induced Liver Necrosis in Mice (in 18 animals) and the deaths were observed after the 48 hours due to liver necrosis; assay type: functional; outline: as §1
[9] = organism: Mus musculus; assay: Tested for Protection from Acetaminophen-Induced Liver Necrosis in Mice, Number of animals(mice) with liver necrosis was determined after 1 hr; assay type: functional
[10] = organism: Mus musculus; assay: Tested for Protection from Acetaminophen-Induced Liver Necrosis in Mice (in 17 animals) and the deaths were observed after the 48 hours due to liver necrosis; assay type: functional; outline: as §1
[11] = Lethal dose after intraperitoneal administration in mice was determined; assay type: toxicity, organism-based; settings: mouse, in vivo, ip
[12] = organism: Mus musculus; assay: Tested for 10 animals(mice) and the deaths were observed after the 48 hours due to liver necrosis; assay type: functional; outline: as §1
[13] = organism: Mus musculus; assay: Tested for Protection from Acetaminophen-Induced Liver Necrosis in Mice, necrosis was determined after 3 hour; assay type: functional

| SMILES | No. of animals with liver necrosis [2] | No. of animals with grade 4+ liver necrosis [3] | No. of animals with grade 3+ liver necrosis [6] | further results |
| --- | --- | --- | --- | --- |
| CC(=O)Nc1ccc(O)cc1.CC1N[C@H](C(=O)O)CS1 | 17 | 1 | – | Deaths [1]: 1 |
| CC(=O)Nc1ccc(O)cc1.O=C(O)C1CSCN1 | 1 | 2 | 4 | Deaths [4]: 4; No. of animals with grade 2+ liver necrosis [5]: 1 |
| CC1N[C@H](C(=O)O)CS1 (some centres not stated) | 17 | – | – | Deaths [7]: 0 |
| CC(=O)N[C@@H](CS)C(=O)O.CC(=O)Nc1ccc(O)cc1 | 13 | 1 | 1 | Deaths [8]: 1; No. of animals with liver necrosis [9]: 3 |
| CC(=O)Nc1ccc(O)cc1 [ACETAMINOPHEN] | 1 | 8 | 7 | Deaths [10]: 11; No. of animals with grade 2+ liver necrosis [5]: 1 |
| CC(=O)N[C@@H](CS)C(=O)O [ACETYLCYSTEINE] | 15 | – | – | No. of animals with liver necrosis [9]: 2; Deaths [7]: 0 |
| O=C(O)C1CSCN1 (configuration not stated) [TIMONACIC] | 9 | – | – | LD50 [11]: 164 mg/kg; Deaths [12]: 3; No. of animals with liver necrosis [13]: 1 |
